Test results taken from ChEMBL document CHEMBL4428087, “Synthesis and antitumor activity evaluation of quinazoline derivatives bearing piperazine-1-carbodithioate moiety at C4-position” (Bioorg Med Chem Lett, 2016).

Experiments:
[1] = tested on: HCT-116; experiment: Antiproliferative activity against human HCT116 cells after 72 hrs by MTS assay; type: functional, cell-based; settings: HCT-116, 72 h
Summary of the method: (§1)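 Cells were exposed to compound for 72 h. A first screen at 50 μM called a compound active at ≥50% inhibition versus vehicle-treated cells. Active compounds were then tested at various concentrations, and IC50 (concentration giving 50% proliferation inhibition) was derived. Values are mean ± SD from triplicate determinations in three independent experiments.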

[2] = tested on: A549; experiment: Antiproliferative activity against human A549 cells after 72 hrs by MTS assay; type: functional, cell-based; settings: A549, 72 h; summary of the method: as §1
[3] = tested on: MCF7; experiment: Antiproliferative activity against human MCF7 cells after 72 hrs by MTS assay; type: functional, cell-based; settings: MCF7, 72 h; summary of the method: as §1
[4] = tested on: HCT-116; experiment: Cell cycle arrest in human HCT116 cells assessed as accumulation at G2/M phase at 0.1 uM after 24 hrs by propidium iodide staining based flow cytometry (reference value: 16.91 %); type: functional
Summary of the method: (§2)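 HCT-116 cells were treated for 24 h at multiples of IC50 (1×, 1.25× or 1.5×) or at 0.1 µM, with a DMSO control. Cells were harvested, fixed in 70% ice-cold ethanol and stained with propidium iodide. DNA content was read by flow cytometry, and the percentages of cells in G0/G1, S and G2/M were calculated. Three independent experiments were run.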

[5] = tested on: HCT-116; experiment: Cell cycle arrest in human HCT116 cells assessed as accumulation at G0/G1 phase after 24 hrs by propidium iodide staining based flow cytometry; type: functional; summary of the method: as §2
[6] = tested on: HCT-116; experiment: Cell cycle arrest in human HCT116 cells assessed as accumulation at S phase at 0.1 uM after 24 hrs by propidium iodide staining based flow cytometry (reference value: 46.36 %); type: functional; summary of the method: as §2
[7] = tested on: HCT-116; experiment: Cell cycle arrest in human HCT116 cells assessed as accumulation at G0/G1 phase at 0.1 uM after 24 hrs by propidium iodide staining based flow cytometry (reference value: 34.93 %); type: functional; summary of the method: as §2
[8] = tested on: HCT-116; experiment: Cell cycle arrest in human HCT116 cells assessed as accumulation at G2/M phase at IC50 after 24 hrs by propidium iodide staining based flow cytometry (reference value: 16.91 %); type: functional
[9] = tested on: HCT-116; experiment: Cell cycle arrest in human HCT116 cells assessed as accumulation at G0/G1 phase at IC50 after 24 hrs by propidium iodide staining based flow cytometry (reference value: 34.93 %); type: functional
[10] = tested on: HCT-116; experiment: Cell cycle arrest in human HCT116 cells assessed as accumulation at S phase at IC50 after 24 hrs by propidium iodide staining based flow cytometry (reference value: 46.36 %); type: functional
[11] = tested on: HCT-116; experiment: Cell cycle arrest in human HCT116 cells assessed as accumulation at S phase at 1.5 times IC50 after 24 hrs by propidium iodide staining based flow cytometry (reference value: 46.36 %); type: functional; summary of the method: as §2
[12] = tested on: HCT-116; experiment: Cell cycle arrest in human HCT116 cells assessed as accumulation at G2/M phase at 1.5 times IC50 after 24 hrs by propidium iodide staining based flow cytometry (reference value: 16.91 %); type: functional; summary of the method: as §2
[13] = tested on: HCT-116; experiment: Cell cycle arrest in human HCT116 cells assessed as accumulation at G0/G1 phase at 1.5 times IC50 after 24 hrs by propidium iodide staining based flow cytometry (reference value: 34.93 %); type: functional; summary of the method: as §2
[14] = tested on: HCT-116; experiment: Cell cycle arrest in human HCT116 cells assessed as accumulation at G2/M phase at 1.25 times IC50 after 24 hrs by propidium iodide staining based flow cytometry (reference value: 16.91 %); type: functional; summary of the method: as §2
[15] = tested on: HCT-116; experiment: Cell cycle arrest in human HCT116 cells assessed as accumulation at S phase at 1.25 times IC50 after 24 hrs by propidium iodide staining based flow cytometry (reference value: 46.36 %); type: functional; summary of the method: as §2
[16] = tested on: HCT-116; experiment: Cell cycle arrest in human HCT116 cells assessed as accumulation at G0/G1 phase at 1.25 times IC50 after 24 hrs by propidium iodide staining based flow cytometry (reference value: 34.93 %); type: functional; summary of the method: as §2
[17] = tested on: HCT-116; experiment: Cell cycle arrest in human HCT116 cells assessed as accumulation at sub-G1 phase after 24 hrs by propidium iodide staining based flow cytometry; type: functional; summary of the method: as §2

COc1cc2c(N3CCN(C(=S)SCc4ccc([N+](=O)[O-])cc4)CC3)ncnc2cc1OCCCN1CCCCC1
IC50 [1]: 5.65 µM | IC50 [2]: 5.36 µM | IC50 [3]: 6.89 µM

COc1cc2c(N3CCN(C(=S)SCc4ccc(F)c(F)c4)CC3)ncnc2cc1OCCCN1CCCCC1
IC50 [1]: 5.96 µM | IC50 [2]: 4.9 µM | IC50 [3]: 3.07 µM

COc1cc2c(N3CCN(C(=S)SCc4ccccn4)CC3)ncnc2cc1OCCCN1CCCCC1
IC50 [1]: 20.6 µM | IC50 [2]: 28.8 µM | IC50 [3]: 20.7 µM

COc1cccc(CSC(=S)N2CCN(c3ncnc4cc(OCCCN5CCCCC5)c(OC)cc34)CC2)c1
IC50 [1]: 8.01 µM | IC50 [2]: 4.58 µM | IC50 [3]: 3.86 µM

COc1ccc(CSC(=S)N2CCN(c3ncnc4cc(OCCCN5CCCCC5)c(OC)cc34)CC2)cc1
IC50 [1]: 4.92 µM | IC50 [2]: 4.25 µM | IC50 [3]: 4.16 µM

CCN(CC)CCNC(=O)c1c(C)[nH]c(/C=C2\C(=O)Nc3ccc(F)cc32)c1C [SUNITINIB]
Activity [4]: 14.16% | Activity [5]: Dose-dependent effect | Activity [6]: 33.36% | Activity [7]: 50.07%

COc1cc2c(N3CCN(C(=O)Nc4ccc(OC(C)C)cc4)CC3)ncnc2cc1OCCCN1CCCCC1 [TANDUTINIB]
IC50 [1]: 18.1 µM | IC50 [2]: 14.8 µM | IC50 [3]: 14.7 µM

COc1cc2c(N3CCN(C(=S)SCc4ccco4)CC3)ncnc2cc1OCCCN1CCCCC1
IC50 [1]: 7.3 µM | IC50 [2]: 6.58 µM | IC50 [3]: 7.29 µM

COc1cc2c(N3CCN(C(=S)SCc4ccsc4)CC3)ncnc2cc1OCCCN1CCCCC1
IC50 [1]: 5.64 µM | IC50 [2]: 4.84 µM | IC50 [3]: 5.17 µM

COc1cc2c(N3CCN(C(=S)SCc4c(F)c(F)c(F)c(F)c4F)CC3)ncnc2cc1OCCCN1CCCCC1
IC50 [1]: 4.45 µM | IC50 [2]: 4.58 µM | IC50 [3]: 4.14 µM

COc1cc2c(N3CCN(C(=S)SCC4CCOCC4)CC3)ncnc2cc1OCCCN1CCCCC1
IC50 [1]: 15.1 µM | IC50 [2]: 19.1 µM | IC50 [3]: 18.4 µM

COc1cc2c(N3CCN(C(=S)SCc4ccc(C#N)cc4)CC3)ncnc2cc1OCCCN1CCCCC1
IC50 [1]: 8.67 µM | IC50 [2]: 9.52 µM | IC50 [3]: 10.1 µM

CCCSC(=S)N1CCN(c2ncnc3cc(OCCCN4CCCCC4)c(OC)cc23)CC1
IC50 [1]: 8.67 µM | IC50 [2]: 8.07 µM | IC50 [3]: 10.5 µM

CCSC(=S)N1CCN(c2ncnc3cc(OCCCN4CCCCC4)c(OC)cc23)CC1
IC50 [1]: 10.3 µM | IC50 [2]: 18.4 µM | IC50 [3]: 16.6 µM

COc1cc2c(N3CCN(C(=S)SCc4ccccc4)CC3)ncnc2cc1OCCCN1CCCCC1
IC50 [1]: 28.8 µM | IC50 [2]: 15.7 µM | IC50 [3]: 28 µM

COc1cc2c(N3CCN(C(=S)SCc4ccc(Cl)cc4)CC3)ncnc2cc1OCCCN1CCCCC1
IC50 [1]: 8.04 µM | IC50 [2]: 4.71 µM | IC50 [3]: 3.94 µM

COc1cc2c(N3CCN(C(=S)SCc4ccc(C(=O)O)cc4)CC3)ncnc2cc1OCCCN1CCCCC1
IC50 [1]: > 50 µM | IC50 [2]: > 50 µM | IC50 [3]: > 50 µM

COc1cc2c(N3CCN(C(=S)SCc4ccncc4)CC3)ncnc2cc1OCCCN1CCCCC1
IC50 [1]: > 50 µM | IC50 [2]: > 50 µM | IC50 [3]: > 50 µM

O=c1[nH]cc(F)c(=O)[nH]1 [FLUOROURACIL]
Activity [8]: 8.29% | Activity [9]: 28.47% | Activity [10]: 62.28%

COc1cc2c(N3CCN(C(=S)SC)CC3)ncnc2cc1OCCCN1CCCCC1
IC50 [1]: 24.4 µM | IC50 [2]: 33.4 µM | IC50 [3]: 27.5 µM

COc1cc2c(N3CCN(C(=S)SCC4CCCCC4)CC3)ncnc2cc1OCCCN1CCCCC1
Activity [11]: 27.37% | Activity [5]: Dose-dependent effect | IC50 [1]: 4.55 µM | IC50 [2]: 4.06 µM | Activity [12]: 14.4% | Activity [13]: 55.8% | Activity [14]: 24.97% | Activity [15]: 23.67% | Activity [16]: 50.65% | Activity [8]: 28.74% | Activity [9]: 44.47% | Activity [17]: Dose-dependent effect | Activity [10]: 26.82% | IC50 [3]: 3.99 µM

COc1cc2c(N3CCN(C(=S)SCc4ccc(Br)cc4)CC3)ncnc2cc1OCCCN1CCCCC1
IC50 [1]: 4.52 µM | IC50 [2]: 4.31 µM | IC50 [3]: 3.93 µM

COc1cc2c(N3CCN(C(=S)SCc4ccc(F)cc4F)CC3)ncnc2cc1OCCCN1CCCCC1
IC50 [1]: 4.64 µM | IC50 [2]: 5.44 µM | IC50 [3]: 4.67 µM

COc1cc2c(N3CCN(C(=S)SCc4ccc(F)cc4)CC3)ncnc2cc1OCCCN1CCCCC1
IC50 [1]: 4.5 µM | IC50 [2]: 4.25 µM | IC50 [3]: 4.2 µM

COc1cc2c(N3CCN(C(=S)SCc4ccc(C)cc4)CC3)ncnc2cc1OCCCN1CCCCC1
IC50 [1]: 5.46 µM | IC50 [2]: 4.51 µM | IC50 [3]: 3.73 µM

COc1cc2c(N3CCN(C(=S)SCc4cccnc4)CC3)ncnc2cc1OCCCN1CCCCC1
IC50 [1]: 22.2 µM | IC50 [2]: 19.5 µM | IC50 [3]: 22.2 µM

COc1cc2c(N3CCN(C(=S)SCC4CCCO4)CC3)ncnc2cc1OCCCN1CCCCC1 (centres undefined)
IC50 [1]: 19.2 µM | IC50 [2]: 22.8 µM | IC50 [3]: 22.7 µM

COc1cc2c(N3CCN(C(=S)SC(C)C)CC3)ncnc2cc1OCCCN1CCCCC1
IC50 [1]: 10.4 µM | IC50 [2]: 11.3 µM | IC50 [3]: 8.37 µM

COc1cc2c(N3CCN(C(=S)SCC4OCCO4)CC3)ncnc2cc1OCCCN1CCCCC1
IC50 [1]: 23.9 µM | IC50 [2]: 24.6 µM | IC50 [3]: 29.6 µM
